# From PubChem
# RGS4 block = inhibitors of human RGS4. HEK293 M3R/RGS4 inducible, Fluo-4 calcium flux; stronger effect = higher value; triggered by carbachol at its EC20. AID 463165. P49798. B-score at 10 µM. hit rate 0.45% among 310,000;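 active means B-score, a plate-corrected calcium signal, over three deviations above library mean, with baseline fluorescence within five deviations of library mean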;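 further: RGS4 expression induced by doxycycline in cells with stable M3 receptor; B-score is computed from the integrated fluorescence ratio over baseline after carbachol; higher B-score means a larger calcium signal and so more RGS4 inhibition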
# Target sequence (P49798 whole entry, looked up): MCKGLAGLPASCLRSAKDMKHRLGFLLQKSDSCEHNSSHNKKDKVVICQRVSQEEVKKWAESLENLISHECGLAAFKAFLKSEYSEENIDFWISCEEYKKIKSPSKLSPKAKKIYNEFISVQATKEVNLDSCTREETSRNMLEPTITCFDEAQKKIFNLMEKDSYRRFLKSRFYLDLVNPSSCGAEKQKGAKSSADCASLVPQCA
# MrgX1 antagonist = human MrgX1 receptor antagonism, primary screen | B-score at 10 µM | AID 588676 | Q96LB2 | hit rate 1.3% among 310,000 | MRGX1-HEK293 calcium flux, Fluo-4, BAM8-22 antagonism; stronger effect = lower value;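 active means calcium-response B-score plate-corrected more than 3 library SD below zero, starting fluorescence within 5 deviations, no agonist response on first addition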;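 further: peak minus trough fluorescence over baseline after final BAM8-22 challenge near maximal dose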
# Target sequence (Q96LB2 whole entry, looked up): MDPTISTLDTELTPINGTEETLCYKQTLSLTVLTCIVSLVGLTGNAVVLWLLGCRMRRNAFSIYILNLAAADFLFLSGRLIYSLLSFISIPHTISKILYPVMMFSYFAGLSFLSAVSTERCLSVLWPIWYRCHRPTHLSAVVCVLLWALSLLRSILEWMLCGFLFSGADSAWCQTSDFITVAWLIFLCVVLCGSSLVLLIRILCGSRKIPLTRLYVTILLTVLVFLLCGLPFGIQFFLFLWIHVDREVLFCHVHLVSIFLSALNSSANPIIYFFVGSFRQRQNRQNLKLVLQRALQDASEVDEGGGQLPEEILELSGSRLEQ
# MrgX1 agonist = agonists of human MrgX1 receptor. Q96LB2. MrgX1-HEK293 cells, Fluo-4 calcium fluorescence, agonist mode; stronger effect = higher value. B-score at 10 µM. hit rate 0.44% among 310,000. AID 588627;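 active means calcium response B-score plate-corrected fluorescence ratio at least 3 library SD, with starting fluorescence B-score inside 5 SD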
#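 Material: MrgX1-expressing HEK293 cells / Dosing: compound as first of three additions / Incubation: overnight seeding, then 1 h dark dye loading / Signal: Fluo-4 NW calcium fluorescence / Evaluation: B-scored fluorescence response ratio / Benchmarks: positive and negative control wells on each plate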
# RGS4 act = RGS4 potentiation or activation; HEK293 M3R/inducible RGS4, carbachol calcium flux Fluo4; stronger effect = lower value; B-score at 10 µM; hit rate 0.92% among 310,000;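 active means B-score of the integrated calcium signal more than 4 SD below the library mean, with starting fluorescence not abnormally high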;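 further: negative B-score means reduced calcium response which marks RGS4 activation or potentiation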
#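 test system = M3R-expressing HEK293 line, RGS4 induced by doxycycline | probe or stimulus = carbachol at ECmax as muscarinic agonist stimulus | timing = dye loading 30 min 37 °C, buffer rest 30 min RT | signal = calcium dye Fluo4 fluorescence | evaluation = B score from integrated fluorescence ratio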
# MrgX1 allo act = allosterically activates human MrgX1 receptor signaling; MrgX1-HEK293, Fluo-4 calcium flux, FDSS; stronger effect = higher value; B-score at 10 µM; hit rate 0.63% among 310,000;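 active means plate-corrected calcium response at least 3 library SD above typical, normal starting fluorescence, not activating the receptor alone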;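 further: compound read alongside a low EC10 to EC30 dose of BAM8-22 agonist; peak minus trough fluorescence over baseline measured at the second addition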
# Hep lipid drop = modulators of hepatic lipid droplet formation. AML12 mouse hepatocytes, oleate lipid droplets, BODIPY imaging. inhibition, % at 6.5 µM. hit rate 0.4% among 240,000. AID 1656;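 active means lipid droplet intensity inhibited by at least 50%, with more than 500 cells counted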
#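 Test system: AML12 mouse liver cells; schedule: overnight exposure; technique: high-content imaging of BODIPY-stained droplets and DAPI nuclei; read-out: % inhibition of corrected integrated BODIPY droplet signal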
# * marks the source's active call; other numbers are inactive results; i = inactive; . = no result shown. Most compounds without a hit are left out; they make up all but 3.8% or so of the library.
SMILES,RGS4 block,MrgX1 antagonist,MrgX1 agonist,RGS4 act,MrgX1 allo act,Hep lipid drop
O=C(O)C[C@H]1c2ccc(C(F)(F)F)cc2S(=O)(=O)N1Cc1ccccc1,i,i,i,i,i,.
O=C(/C=C/c1ccc(N2CCC(c3ccccc3)=N2)cc1)c1ccccc1,i,i,i,-7.94*,i,-1.1
Fc1ccc(NC(=S)Nc2ccccc2N2CCOCC2)cc1Cl,i,i,i,i,i,-30.7
CC1CCN(S(=O)(=O)c2cccc(C(=O)Nc3ccccc3)c2)CC1,i,i,i,i,i,-2.8
CCCCn1c(SCC(=O)NC(C)CC)nc2ccc(N3CCOCC3)cc2c1=O (configuration not stated),i,i,i,i,i,.
COc1ccc(C(=O)c2ccc(Cl)c([N+](=O)[O-])c2)cc1,i,i,i,i,7*,-14.6
Cc1nn(-c2ccc(N3CCOCC3)nn2)c(C)c1CCC(=O)NCc1ccccc1F,i,i,i,i,i,-0.6
Cn1c(SCC(=O)N2CCc3ccccc32)nnc1-c1ccc(S(=O)(=O)N2CCCC2)cc1,i,i,i,i,i,10.4
O=C(COC(=O)CNS(=O)(=O)c1ccc(F)c(F)c1F)Nc1ccc(OC(F)F)cc1,i,i,i,i,i,3.4
Cc1cccc(C)c1Nc1nnc(SCC(=O)c2ccc(Br)s2)s1,i,i,i,-7.68*,i,-26.8
COC(=O)c1cccc(-c2ccc(/C=N/N3C(=O)C4C5C=CC(C6CC56)C4C3=O)o2)c1 (configuration not stated),i,i,i,-9.9*,i,3.1
COc1cc(/C=C2/SC(=Nc3ccc(O)cc3)NC2=O)ccc1O,i,-5*,i,i,i,1.6
Cc1ccccc1N/C(=C(/C(Cl)=C(Cl)Cl)[N+](=O)[O-])n1nnc2ccccc21,i,-4.96*,i,i,i,11.1
O=C(COC(=O)Cc1c(Cl)cccc1Cl)NCCC1=CCCCC1,i,i,i,i,i,-12.9
Cc1onc(-c2ccccc2)c1C(=O)Nc1ncc([N+](=O)[O-])s1,i,-4.55*,i,i,i,-28.1
Cc1ccc2nc(Cl)c3nnnn3c2c1,i,i,i,i,8.74*,-3.3
COCCN(Cc1ccccc1)C(=O)c1cc(-c2ccc(OC)c(OC)c2)nc2ccccc12,i,i,i,-8.73*,i,-15.2
CC(CC(=O)O)CC(=O)Nc1ccc(Br)cc1 (configuration not stated),i,i,i,i,i,.
OCCC1CN(CC2CC2)CCN1Cc1ccc(F)c(F)c1 (configuration not stated),i,i,i,i,i,9.2
O=S(=O)(/C=C/c1ccccc1)Oc1ccccc1,i,i,i,i,i,16.6
CNc1c([N+](=O)[O-])cnn1-c1ccc(Cl)cc1,i,i,i,i,i,.
NS(=O)(=O)c1ccc(CCNCc2cc(Cl)ccc2OCc2ccccc2)cc1,i,-7.16*,i,i,i,.
COc1cccc(/C=C/C(=C2/C(=O)N(c3ccccc3)N=C2C)c2ccc(C)cc2)c1OC,i,i,i,i,i,74.4*
Cc1[nH]n(C)c(=O)c1[N+](=O)[O-],i,i,i,i,i,-15.3
Cc1onc(-c2ccc(Cl)cc2Cl)c1-c1csc(COc2ccccc2)n1,i,i,i,-7.31*,i,-25.2
SMILES,RGS4 block,MrgX1 antagonist,MrgX1 agonist,RGS4 act,MrgX1 allo act,Hep lipid drop
C[N+](C)(C)CCCNC(=O)c1ccc(/C=N/O)nc1,i,-5.11*,i,i,i,11.5
S=C(NCCc1ccccc1)NN=C1CCCCCC1,i,i,i,i,7.41*,-4.4
O=c1c2ccccc2nc(/C=C/c2ccc3c(c2)OCO3)n1CCCO,.,.,.,.,.,3.5
COc1ccc(CCNC(=O)C(=O)NCC2CCCN2S(=O)(=O)c2ccc(OC)cc2)cc1 (configuration not stated),i,i,i,-7.09*,i,.
COc1cc(OC)nc(Oc2cc(C=O)ccc2OC)n1,i,i,i,i,i,-4.3
CCCc1nc2ccccc2c(=O)n1NC(=O)c1c(O)c2cccc3c2n(c1=O)CCC3,i,-5.66*,i,i,i,2.7
Cc1nn(-c2ccccc2)c(C)c1/C=N/NC(=O)c1cc(C(C)(C)C)[nH]n1,i,i,i,i,i,-0.5
COc1ccc(-c2nnc(-c3cc4c(ccc5ccccc54)oc3=O)o2)cc1,i,i,i,-9*,i,.
CN(C)c1ccc(C2C=C(c3ccc(Cl)cc3OC(F)F)Nc3ncnn32)cc1 (configuration not stated),i,i,39.9*,i,i,7.1
CC1CCC(C(C)C)C(OC(=O)CSc2nnc(N)s2)C1 (configuration not stated),i,i,i,i,i,.
O=C(N/N=C/C(Br)=C/c1ccccc1)c1ccccc1F,i,i,i,i,7.04*,6.6
O=C(NCCc1ccccc1)c1ccc2c(=O)[nH]c3c(C(=O)NCC4CCCO4)sc(=S)n3c2c1 (configuration not stated),i,i,i,i,i,-0.7
Cc1cc(C)c(S(=O)(=O)c2ccccc2C)c(OCCN(C)C)n1,i,i,i,i,i,.
CCOc1cc(/C=C2\N=C(SCC)SC2=O)cc([N+](=O)[O-])c1OC(C)=O,i,i,i,i,i,.
